This is an account of results in ChEMBL document CHEMBL4152267, “Structure-based design of novel quinoxaline-2-carboxylic acids and analogues as Pim-1 inhibitors” (Eur J Med Chem, 2018).

Structures can show the parent of a compound that is named as a salt. Some results are limits rather than exact numbers.

The target of experiment [1] is Serine/threonine-protein kinase pim-1 (Homo sapiens, UniProt P11309). Kind of experiment: Inhibition of recombinant human Pim1 expressed in bacterial expression system using histone H1 as substrate after 30 mins by ADP-Glo reagent based luminescence assay. Summed up: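 Recombinant human Pim-1 (bacterially expressed) with histone H1 at 0.8 µg/µL, 10 µM ATP, in 40 mM Tris pH 7.5, 20 mM MgCl₂ and 0.1 mg/mL BSA, for 30 min at 30 °C. ADP-Glo reagent stops the reaction (50 min, rt), then detection reagent is added (1 h, rt) and luminescence is read.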
For orientation: ADP-Glo first removes unused ATP, then detects ADP through luciferase.

Experiment [2] deals with Dual specificity tyrosine-phosphorylation-regulated kinase 1A (Rattus norvegicus, UniProt Q63470).
Experiment [3] addresses CDK2/Cyclin A2 (Homo sapiens, UniProt P24941). Kind of experiment: Inhibition of human CDK2/CyclinA using histone H1 as substrate after 30 mins by ADP-Glo reagent based luminescence assay. The experiment is classed as protein-complex assay.
The target in experiment [4] is CDK9/cyclin T1 (Homo sapiens, UniProt P50750). The experiment in a line: Inhibition of recombinant human CDK9/CyclinT expressed in baculovirus infected Sf9 insect cells using YSPTSPSYSPTSPSYSPTSPSKKKK as substrate after 30 mins by ADP-Glo reagent based luminescence assay.
The target in experiment [5] is T1, Serine/threonine-protein kinase haspin (Homo sapiens, UniProt Q8TF76).
T1 sequence (Q8TF76 whole entry): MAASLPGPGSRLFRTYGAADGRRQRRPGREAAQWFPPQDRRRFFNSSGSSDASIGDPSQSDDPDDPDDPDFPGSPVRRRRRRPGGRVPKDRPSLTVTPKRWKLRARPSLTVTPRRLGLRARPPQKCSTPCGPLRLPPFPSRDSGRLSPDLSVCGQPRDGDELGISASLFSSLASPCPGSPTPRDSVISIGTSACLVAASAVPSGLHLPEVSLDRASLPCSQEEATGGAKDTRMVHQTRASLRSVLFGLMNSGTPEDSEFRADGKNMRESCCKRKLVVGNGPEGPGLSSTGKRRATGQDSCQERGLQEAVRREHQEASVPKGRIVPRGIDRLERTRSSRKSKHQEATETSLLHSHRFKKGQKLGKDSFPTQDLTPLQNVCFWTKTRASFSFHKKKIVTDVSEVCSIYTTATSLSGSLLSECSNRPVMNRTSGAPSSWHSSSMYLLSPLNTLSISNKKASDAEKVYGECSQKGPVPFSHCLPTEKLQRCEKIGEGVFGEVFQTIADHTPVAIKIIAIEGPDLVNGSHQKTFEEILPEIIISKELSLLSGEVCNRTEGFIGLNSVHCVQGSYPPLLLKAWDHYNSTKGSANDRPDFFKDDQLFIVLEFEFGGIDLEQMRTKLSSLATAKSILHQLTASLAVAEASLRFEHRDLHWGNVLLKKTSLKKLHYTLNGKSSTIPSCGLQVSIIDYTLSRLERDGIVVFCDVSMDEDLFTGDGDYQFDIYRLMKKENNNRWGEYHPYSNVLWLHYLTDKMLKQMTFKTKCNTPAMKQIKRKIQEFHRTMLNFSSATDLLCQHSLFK
The experiment in a line: Inhibition of recombinant human haspin kinase domain (470 to 798 residues) expressed in bacterial expression system using histone H3 peptide as substrate after 30 mins by ADP-Glo reagent based luminescence assay.

For experiment [6], the target named is Dual specificity protein kinase CLK1 (Mus musculus, UniProt P22518).
The target of experiment [7] is Glycogen synthase kinase-3 (Sus scrofa, UniProt B2LUN4+I6LNT8).
Experiment [8] has as its system KU812 cell line. Kind of experiment: Cytotoxicity against human KU812 cells assessed as reduction in cell viability after 48 hrs by MTT assay. The class given is functional, cell-based. To be noted: KU812, 48 h. A general note: Tetrazolium assays rely on reduction of a dye to a coloured formazan, in cell work by metabolically active cells.

Chain of Serine/threonine-protein kinase pim-1 (P11309 whole entry): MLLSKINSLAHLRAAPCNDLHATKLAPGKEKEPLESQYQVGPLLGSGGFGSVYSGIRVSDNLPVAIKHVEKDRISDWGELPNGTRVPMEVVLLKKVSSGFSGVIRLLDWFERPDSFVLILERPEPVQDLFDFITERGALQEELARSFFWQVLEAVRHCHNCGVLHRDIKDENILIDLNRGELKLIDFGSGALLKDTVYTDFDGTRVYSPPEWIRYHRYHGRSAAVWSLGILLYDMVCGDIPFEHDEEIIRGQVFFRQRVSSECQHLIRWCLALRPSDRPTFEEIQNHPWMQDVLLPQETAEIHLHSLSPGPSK
Chain of Dual specificity protein kinase CLK1 (P22518 whole entry): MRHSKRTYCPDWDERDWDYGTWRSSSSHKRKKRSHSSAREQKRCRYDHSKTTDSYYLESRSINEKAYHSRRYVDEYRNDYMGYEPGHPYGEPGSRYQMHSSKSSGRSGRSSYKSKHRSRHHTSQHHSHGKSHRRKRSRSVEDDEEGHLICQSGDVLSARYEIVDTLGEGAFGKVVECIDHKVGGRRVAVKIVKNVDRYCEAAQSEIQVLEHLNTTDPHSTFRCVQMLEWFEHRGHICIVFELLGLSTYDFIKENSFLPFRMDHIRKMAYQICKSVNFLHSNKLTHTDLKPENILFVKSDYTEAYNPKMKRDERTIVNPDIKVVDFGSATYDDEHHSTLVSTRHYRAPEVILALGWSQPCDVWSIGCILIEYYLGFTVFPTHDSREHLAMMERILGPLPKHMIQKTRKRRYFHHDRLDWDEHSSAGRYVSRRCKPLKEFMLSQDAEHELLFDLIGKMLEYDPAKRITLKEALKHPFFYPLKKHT
Chain of CDK9/cyclin T1 (O60563 whole entry): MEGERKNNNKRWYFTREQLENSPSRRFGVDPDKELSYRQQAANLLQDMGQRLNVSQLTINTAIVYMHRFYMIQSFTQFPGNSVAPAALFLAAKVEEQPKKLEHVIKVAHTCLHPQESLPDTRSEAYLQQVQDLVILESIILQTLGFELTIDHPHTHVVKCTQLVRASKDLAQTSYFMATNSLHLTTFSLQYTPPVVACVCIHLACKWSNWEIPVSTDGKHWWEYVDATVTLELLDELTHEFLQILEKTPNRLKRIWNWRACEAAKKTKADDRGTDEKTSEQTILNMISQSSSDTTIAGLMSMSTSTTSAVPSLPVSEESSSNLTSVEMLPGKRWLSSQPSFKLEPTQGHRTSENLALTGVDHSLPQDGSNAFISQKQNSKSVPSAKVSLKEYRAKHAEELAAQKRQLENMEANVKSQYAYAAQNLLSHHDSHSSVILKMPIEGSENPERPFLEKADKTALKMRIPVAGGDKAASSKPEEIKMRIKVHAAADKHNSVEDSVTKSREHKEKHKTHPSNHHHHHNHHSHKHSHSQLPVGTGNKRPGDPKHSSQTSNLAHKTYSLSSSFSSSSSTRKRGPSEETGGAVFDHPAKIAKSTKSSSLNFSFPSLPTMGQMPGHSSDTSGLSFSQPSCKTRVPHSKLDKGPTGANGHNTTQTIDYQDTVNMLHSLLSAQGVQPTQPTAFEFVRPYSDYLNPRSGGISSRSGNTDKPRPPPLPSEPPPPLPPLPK
Chain of CDK9/cyclin T1 (P50750 whole entry): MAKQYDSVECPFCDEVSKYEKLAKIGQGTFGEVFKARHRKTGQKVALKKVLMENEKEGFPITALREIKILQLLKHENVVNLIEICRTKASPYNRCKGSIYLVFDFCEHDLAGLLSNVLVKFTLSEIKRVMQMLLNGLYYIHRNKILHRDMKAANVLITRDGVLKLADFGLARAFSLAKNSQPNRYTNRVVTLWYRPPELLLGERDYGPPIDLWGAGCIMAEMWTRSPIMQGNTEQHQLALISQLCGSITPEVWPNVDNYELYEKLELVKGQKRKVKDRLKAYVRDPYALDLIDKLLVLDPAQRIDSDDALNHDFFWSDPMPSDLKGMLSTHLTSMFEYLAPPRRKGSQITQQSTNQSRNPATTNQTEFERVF

Turning to `CCOC(=O)c1nc2ccccc2nc1Nc1cccc(O)c1`, in experiment [1], the IC50 is over 10 µM.

On to `CCOC(=O)c1nc2ccccc2nc1Nc1ccc(C2CCN(C)CC2)cc1`, for which the 50% inhibitory concentration (IC50) in experiment [1] is over 10 µM.

For the compound `O=C(O)c1nc2ccccc2nc1Nc1ccc2[nH]ccc2c1`, in experiment [1], the IC50 was over 10 µM.

Take `CCOC(=O)c1nc2ccccc2nc1Nc1cccc(N)c1`: the IC50 in experiment [1] was over 10 µM.

With `O=C(O)c1nc2ccccc2nc1Nc1cccc(N2CCOCC2)c1`, the IC50 was 1.01 µM in experiment [1]; over 10 µM in experiment [2]; over 10 µM in experiment [3]; over 10 µM in experiment [4]; over 10 µM in experiment [5]; over 10 µM in experiment [6]. Also, in experiment [7], the IC50 is over 10 µM. Besides, the EC50 in experiment [8] came out at 57.3 µM.

Take `Nc1ccc(Nc2nc3ccccc3nc2C(=O)O)cc1`: the IC50 in experiment [1] was over 10 µM.

As to `Cc1ccc(NC(=O)c2ccc(CN3CCN(C)CC3)cc2)cc1Nc1nccc(-c2cccnc2)n1` [IMATINIB MESYLATE], in experiment [8], the EC50 came out at 0.6 µM.

Turning to `NC(=O)c1nc2ccccc2nc1Nc1cccc(N2CCOCC2)c1`, the IC50 in experiment [1] was over 10 µM.

Consider `O=C(O)c1nc2ccccc2nc1Nc1ccccc1O`, for which the half-inhibitory concentration (IC50) in experiment [1] was 0.76 µM; in experiment [2], 0.74 µM; in experiment [3], over 10 µM; in experiment [4] it was over 10 µM; in experiment [5] it was over 10 µM; in experiment [6], over 10 µM. Further, in experiment [7], the IC50 was over 10 µM. The EC50 in experiment [8] was 178 µM.

As to `CN1CCC(c2ccc(Nc3nc4ccccc4nc3C(=O)O)cc2)CC1`, the half-inhibitory concentration (IC50) in experiment [1] is over 10 µM.

In the case of `CCOC(=O)c1nc2ccccc2nc1Nc1ccc(O)cc1`, the IC50 in experiment [1] was over 10 µM.

As for `CCOC(=O)c1nc2ccccc2nc1Nc1ccc2[nH]ccc2c1`, the IC50 in experiment [1] was over 10 µM.

As to `Nc1cccc(Nc2nc3ccccc3nc2C(=O)[O-])c1.[K+]`, the IC50 was 2.8 µM in experiment [1]; 1.67 µM in experiment [2]; over 10 µM in experiment [3]; over 10 µM in experiment [4]; over 10 µM in experiment [5]; over 10 µM in experiment [6]. In experiment [7], this compound yielded a concentration for half-maximal inhibition (IC50) of over 10 µM. Also, in experiment [8], the EC50 came out at 63.8 µM.

For `O=C(O)c1nc2ccccc2nc1Nc1cccc(O)c1`, the half-maximal inhibitory concentration (IC50) in experiment [3], in experiment [4], in experiment [5], in experiment [6] and in experiment [7] was over 10 µM throughout. In addition, the concentration for a half-maximal effect (EC50) in experiment [8] was found to be 38.9 µM.

Consider `CCOC(=O)c1nc2ccccc2nc1Nc1cccc(N2CCOCC2)c1`, for which the IC50 in experiment [1] was over 10 µM.

Turning to `O=C(O)c1nc2ccccc2nc1Nc1ccc(O)cc1`, the IC50 was 0.29 µM in experiment [1]; 0.098 µM in experiment [2]; over 10 µM in experiment [3]; over 10 µM in experiment [4]; over 10 µM in experiment [5]; over 10 µM in experiment [6]. This compound gave an IC50 in experiment [7] of over 10 µM. In experiment [8], the 50% effective concentration (EC50) came out at 41.7 µM.

For the compound `CCOC(=O)c1nc2ccccc2nc1Nc1ccccc1O`, in experiment [1], the IC50 is over 10 µM.

`CCOC(=O)c1nc2ccccc2nc1Nc1ccc(N)cc1`: in experiment [1], the IC50 is over 10 µM.

One may read the IC50 as the point on the concentration scale where inhibition reaches its midpoint. Broadly, the EC50 is the concentration at which the effect is half-maximal.
